According to ChEMBL document CHEMBL1914438, “Synthesis and biological activity of novel N-cycloalkyl-(cycloalkylaryl)-2-[(3-R-2-oxo-2H-[1,2,4]triazino[2,3-c]quinazoline-6-yl)thio]acetamides” (2011):

What was measured:
Type in all cases: functional
[1] = system: NCI-H322M; experiment: Cytotoxicity against human NCI-H322M cells assessed as cell growth at 10^-5 M after 48 hrs by SRB assay; settings: read-out: Activity
Summary of the method: (§1)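 NCI human tumor cell line panel from nine cancer types. Each line was inoculated and preincubated 24–48 h, then exposed to a single concentration (10^-5 M) for 48 h. Growth was read by sulforhodamine B protein staining, measured spectrophotometrically. Value reported as percent growth of treated cells relative to untreated controls.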

[2] = system: ACHN; experiment: Growth inhibition of human ACHN cells after 48 hrs by SRB assay
Summary of the method: (§2)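 NCI panel of about 60 human tumor lines, 48 h continuous exposure at five 10-fold dilutions from 10^-4 to 10^-8 M. SRB protein staining was read as absorbance at time zero, in untreated controls and at each concentration. GI50 is the concentration giving 50% lower net protein increase than controls. TGI is where Ti = Tz, and LC50 is 50% protein loss versus start.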

[3] = system: Photobacterium leiognathi; experiment: Antibacterial activity against Photobacterium leiognathi Sh1 assessed as inhibition of bacterial luminescence at 0.25 mg/mL after 10 mins by bioluminometry-based acute action test; design: scale not given: the % may be the effect or the level left
Summary of the method: (§3)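 Marine P. leiognathi Sh1 (Azov Sea shrimp isolate) diluted in chloride solution to 10^5 cells/mL; compounds suspended in DMSO mixed with 1 mL bacterial suspension. Acute test: 10 min at 25 °C, then bioluminescence measured by bioluminometer as % of compound-free control. Tetracycline reference.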

[4] = system: MOLT-4; experiment: Cytotoxicity against human MOLT4 cells assessed as cell growth at 10^-5 M after 48 hrs by SRB assay; settings: MOLT-4, 48 h, read-out: Activity; summary of the method: as §1
[5] = system: HCT-15; experiment: Cytotoxicity against human HCT15 cells assessed as cell growth at 10^-5 M after 48 hrs by SRB assay; settings: HCT-15, 48 h, read-out: Activity
Summary of the method: (§4)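 NCI 60-cell-line one-dose primary screen: cells inoculated and preincubated 24–48 h, then test agent added at a single 10^-5 M concentration for a further 48 h. Endpoint is sulforhodamine B protein staining read spectrophotometrically. Reported as percent growth relative to untreated control cells.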

[6] = system: Photobacterium leiognathi; experiment: Antibacterial activity against Photobacterium leiognathi Sh1 assessed as inhibition of bacterial luminescence at 0.1 mg/mL after 10 mins by bioluminometry-based acute action test; design: scale not given: the % may be the effect or the level left; summary of the method: as §3
[7] = system: 786-0; experiment: Growth inhibition of human 786-0 cells after 48 hrs by SRB assay; settings: 786-0, 48 h; summary of the method: as §2
[8] = system: Yamadazyma tenuis; experiment: Antifungal activity against Candida tenuis assessed as zone of inhibition at 0.5 mg/mL after 48 to 72 hrs by stiff-plate agar-diffusion method; settings: read-out: DIZ
[9] = system: TK-10; experiment: Cytotoxicity against human TK10 cells assessed as cell growth at 10^-5 M after 48 hrs by SRB assay; settings: TK-10, 48 h, read-out: Activity; summary of the method: as §1
[10] = system: SK-MEL-2; experiment: Cytotoxicity against human SK-MEL-2 cells assessed as cell growth at 10^-5 M after 48 hrs by SRB assay; settings: SK-MEL-2, 48 h, read-out: Activity; summary of the method: as §1
[11] = system: SF-295; experiment: Cytotoxicity against human SF295 cells assessed as cell growth at 10^-5 M after 48 hrs by SRB assay; settings: SF-295, 48 h, read-out: Activity; summary of the method: as §1
[12] = system: Malme-3M; experiment: Cytotoxicity against human MALME-3M cells assessed as cell growth at 10^-5 M after 48 hrs by SRB assay; settings: read-out: Activity; summary of the method: as §4
[13] = system: UACC-62; experiment: Growth inhibition of human UACC62 cells after 48 hrs by SRB assay; settings: UACC-62, 48 h
Summary of the method: (§5)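 NCI 60-cell-line human tumor panel. Cells were inoculated and preincubated for 24–48 h, then exposed continuously to compound for 48 h. Primary screen used a single 10^-5 M concentration. Growth was measured by sulforhodamine B protein staining, read spectrophotometrically, and reported as percent growth versus untreated controls. Selected compounds were also run at five 10-fold dilutions (10^-4 to 10^-8 M) to derive GI50 from time-zero-corrected absorbances.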

[14] = system: Photobacterium leiognathi; experiment: Antibacterial activity against Photobacterium leiognathi Sh1 assessed as inhibition of bacterial luminescence at 0.025 mg/mL after 10 mins by bioluminometry-based chronic action test; design: scale not given: the % may be the effect or the level left; settings: in the assay text read “after 16 to 18 hrs” for “after 10 mins”
Summary of the method: (§6)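 Chronic (growth plus luminescence) test with P. leiognathi Sh1 at 10^5 cells/mL in chloride solution, compounds added in DMSO. After 10 min at 25 °C, growth medium added at 1:50 and the mix incubated 16–18 h at 30 °C. Luminescence then measured by bioluminometer as % of untreated control. Tetracycline reference.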

[15] = system: Escherichia coli; experiment: Antibacterial activity against Escherichia coli assessed as zone of inhibition at 0.5 mg/mL after 24 hrs by stiff-plate agar-diffusion method; settings: read-out: DIZ
[16] = system: MDA-MB-231; experiment: Growth inhibition of human MDA-MB-231 cells after 48 hrs by SRB assay; settings: MDA-MB-231, 48 h; summary of the method: as §2
[17] = system: U-251; experiment: Cytotoxicity against human U251 cells assessed as cell growth at 10^-5 M after 48 hrs by SRB assay; settings: U-251, 48 h, read-out: Activity; summary of the method: as §1
[18] = system: K562; experiment: Cytotoxicity against human K562 cells assessed as cell growth at 10^-5 M after 48 hrs by SRB assay; settings: K562, 48 h, read-out: Activity; summary of the method: as §4
[19] = system: A549; experiment: Cytotoxicity against human A549 cells assessed as cell growth at 10^-5 M after 48 hrs by SRB assay; settings: A549, 48 h, read-out: Activity; summary of the method: as §4
[20] = system: MDA-MB-231; experiment: Cytotoxicity against human MDA-MB-231 cells assessed as cell growth at 10^-5 M after 48 hrs by SRB assay; settings: MDA-MB-231, 48 h, read-out: Activity; summary of the method: as §4
[21] = system: SNB-75; experiment: Growth inhibition of human SNB75 cells after 48 hrs by SRB assay; settings: SNB-75, 48 h; summary of the method: as §5
[22] = Cytotoxicity against human Hs 578T cells assessed as cell growth at 10^-5 M after 48 hrs by SRB assay; settings: read-out: Activity; summary of the method: as §4
[23] = system: SW-620; experiment: Cytotoxicity against human SW620 cells assessed as cell growth at 10^-5 M after 48 hrs by SRB assay; settings: SW-620, 48 h, read-out: Activity; summary of the method: as §1
[24] = system: CAKI-1; experiment: Cytotoxicity against human Caki1 cells assessed as cell growth at 10^-5 M after 48 hrs by SRB assay; settings: CAKI-1, 48 h, read-out: Activity; summary of the method: as §4
[25] = system: Photobacterium leiognathi; experiment: Antibacterial activity against Photobacterium leiognathi Sh1 assessed as inhibition of bacterial luminescence at 0.1 mg/mL after 10 mins by bioluminometry-based chronic action test; design: scale not given: the % may be the effect or the level left; settings: in the assay text read “after 16 to 18 hrs” for “after 10 mins”; summary of the method: as §6
[26] = system: HT-29; experiment: Cytotoxicity against human HT-29 cells assessed as cell growth at 10^-5 M after 48 hrs by SRB assay; settings: HT-29, 48 h, read-out: Activity; summary of the method: as §4
[27] = system: EKVX; experiment: Cytotoxicity against human EKVX cells assessed as cell growth at 10^-5 M after 48 hrs by SRB assay; settings: read-out: Activity; summary of the method: as §4
[28] = system: SN12C; experiment: Cytotoxicity against human SN12C cells assessed as cell growth at 10^-5 M after 48 hrs by SRB assay; settings: read-out: Activity; summary of the method: as §1
[29] = read-out: pLC50 (the source's name) (converted)

CCC1C2CCC(C2)C1NC(=O)CSc1nc2ccccc2c2nc(=O)c(-c3ccc(OC)cc3)nn12 (stereo not drawn)
growth at 10 µM [1]: 65.6%
GI50 [2]: 1.91 µM
CC50 [2, 29]: > 50.1 µM
TGI ([2]; read-out: pTGI): > 50.1 µM
Activity [3]: 90.9%
growth at 10 µM [4]: 11.4%
growth at 10 µM [5]: 67.9%
Activity [6]: 84%
GI50 [7]: 3.02 µM
CC50 [7, 29]: > 50.1 µM
TGI ([7]; read-out: pTGI (converted)): 15.8 µM
zone of inhibition at 500 µg/mL [8]: 0 mm
growth at 10 µM [9]: 13.8%
growth at 10 µM [10]: 56.5%
growth at 10 µM [11]: 69.9%
growth at 10 µM [12]: -29.2%
GI50 [13]: 3.55 µM
CC50 [13, 29]: > 50.1 µM
TGI ([13]; read-out: pTGI (converted)): 26.3 µM
Activity [14]: 85.3%
zone of inhibition at 500 µg/mL [15]: 0 mm
GI50 [16]: 3.09 µM
CC50 [16, 29]: > 50.1 µM
TGI ([16]; read-out: pTGI (converted)): 20.9 µM
growth at 10 µM [17]: -98.9%
growth at 10 µM [18]: 39.2%
growth at 10 µM [19]: 50.4%
growth at 10 µM [20]: 22.5%
GI50 [21]: 3.09 µM
CC50 [21, 29]: 30.9 µM
TGI ([21]; read-out: pTGI (converted)): 11.5 µM
growth at 10 µM [22]: -9.67%
growth at 10 µM [23]: 45.9%
growth at 10 µM [24]: 36.1%
Activity [25]: 144%
growth at 10 µM [26]: 42.8%
growth at 10 µM [27]: 25.6%
growth at 10 µM [28]: 57.8%
